Results as given in ChEMBL document CHEMBL1268935, “3-O-arylmethylgalangin, a novel isostere for anti-HCV 1,3-diketoacids (DKAs)” (Bioorg Med Chem, 2010).
pEC50, pIC50: −log10 of the molar value.

Legend:
[1] = test system: Hepatitis C virus; assay: Antiviral activity against HCV genotype 1 harboring luc-ubi-neo fusion gene infected in human Huh7 cells assessed as inhibition of viral RNA replication after 4 days by luciferase assay; format: functional, organism-based, Hepacivirus hominis; conditions: genotype 1, Huh-7, 96 h
How it was run: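 Huh-5-2 cells (Huh-7 carrying a subgenomic genotype 1 HCV replicon with luc-ubi-neo fusion gene) were seeded at 5 × 10³/well in complete DMEM with G418 and held 24 h at 37 °C, 5% CO₂. Medium was refreshed with G418 and compounds added from DMSO stock, then incubated 4 days at 37 °C. Luciferase was read out, and EC₅₀ was taken as 50% inhibition of replicon RNA replication. Interferon α-2b at 10,000 units/well served as reference.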

[2] = Selectivity index, ratio of CC50 for human HuH5.2 cells to EC50 for HCV genotype 1 harboring luc-ubi-neo fusion gene
How it was run: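 SI is CC₅₀/EC₅₀, both measured in Huh-5-2 replicon cells seeded at 5 × 10³/well. For CC₅₀, serial dilutions in complete DMEM without G418 were added 24 h after seeding, cells grew 3 days at 37 °C, and cell number was read by WST-1. EC₅₀ came from the 4-day replicon luciferase assay run with G418.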

[3] = Inhibition of HCV recombinant NS5B polymerase using [alpha32p]GTP after 30 mins by scintillation counting; design: species or system Hepacivirus hominis
How it was run: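 Recombinant NS5B primer/template-directed transcription in 30 mM Tris–HCl pH 7.2; compounds at various concentrations from 10% DMSO–water stocks, final DMSO 1%; stopped with 33 mM EDTA; products captured on DEAE filters, washed with 5% dibasic sodium phosphate, scintillation counted. IC50 estimated from primary cpm data, triplicate.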

[4] = Cytotoxicity against human HuH5.2 cells after 3 days by WST-1 assay; format: cell-based, Huh-5-2
How it was run: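 Huh-7-derived Huh-5-2 cells carrying subgenomic genotype 1 HCV replicon (luc-ubi-neo); 5 × 10³ cells/well seeded in complete DMEM with G418; serial compound dilutions in DMEM without G418 added 24 h after seeding; proliferation 3 days at 37 °C; cell number by WST-1. CC50 = concentration reducing cell proliferation by 50%.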

| SMILES | pEC50 [1] | Ratio CC50/EC50 [2] | pIC50 [3] | CC50 at 72 h [4] [µM] |
| --- | --- | --- | --- | --- |
| COc1ccccc1COc1c(-c2ccccc2)oc2cc(O)cc(O)c2c1=O | 4.55 | 1.9 | < 4.30 | 53 |
| N#Cc1ccccc1COc1c(-c2ccccc2)oc2cc(O)cc(O)c2c1=O | 5.30 | – | 4.96 | > 100 |
| Cc1cccc(COc2c(-c3ccccc3)oc3cc(O)cc(O)c3c2=O)c1 | 4.55 | 1 | 4.52 | 29 |
| Cc1ccccc1COc1c(-c2ccccc2)oc2cc(O)cc(O)c2c1=O | 4.47 | 1.6 | 5.14 | 55 |
| O=c1c(OCc2cccc([N+](=O)[O-])c2)c(-c2ccccc2)oc2cc(O)cc(O)c12 | 5.30 | 6.2 | 5.19 | 31 |
| O=c1c(OCc2ccc(Br)cc2)c(-c2ccccc2)oc2cc(O)cc(O)c12 | 4.92 | 0.2 | 5.85 | 2 |
| O=c1c(OCc2ccccc2[N+](=O)[O-])c(-c2ccccc2)oc2cc(O)cc(O)c12 | 4.92 | 4.3 | < 4.30 | 51 |
| Cc1ccc(COc2c(-c3ccccc3)oc3cc(O)cc(O)c3c2=O)cc1 | 4.85 | 2.9 | 4.34 | 40 |
| N#CCCCOc1ccccc1C(=O)/C=C(\O)C(=O)O | – | – | 6.46 | – |
| COc1ccc(COc2c(-c3ccccc3)oc3cc(O)cc(O)c3c2=O)cc1 | 5.00 | 5.7 | 4.53 | 57 |
| N#Cc1cccc(COc2c(-c3ccccc3)oc3cc(O)cc(O)c3c2=O)c1 | 4.44 | 0.6 | 6.70 | 21 |
| O=c1c(OCc2cccc(Br)c2)c(-c2ccccc2)oc2cc(O)cc(O)c12 | 4.74 | 0.8 | 5.34 | 15 |
| O=c1c(OCc2ccc([N+](=O)[O-])cc2)c(-c2ccccc2)oc2cc(O)cc(O)c12 | 5.15 | 5.7 | < 4.30 | 40 |
| O=c1c(OCc2cccc(Cl)c2)c(-c2ccccc2)oc2cc(O)cc(O)c12 | 4.60 | 1.8 | 7.00 | 46 |
| O=c1c(OCc2ccc(Cl)cc2)c(-c2ccccc2)oc2cc(O)cc(O)c12 | 4.82 | 2.4 | 6.52 | 36 |
| O=c1c(OCc2ccccc2Br)c(-c2ccccc2)oc2cc(O)cc(O)c12 | 5.05 | 1.3 | 4.98 | 12 |
| O=c1c(OCc2ccccc2Cl)c(-c2ccccc2)oc2cc(O)cc(O)c12 | 4.42 | – | < 4.30 | > 100 |
| COc1cccc(COc2c(-c3ccccc3)oc3cc(O)cc(O)c3c2=O)c1 | 4.66 | – | 4.68 | 28 |
| N#Cc1ccc(COc2c(-c3ccccc3)oc3cc(O)cc(O)c3c2=O)cc1 | 5.00 | 4.8 | 5.89 | 48 |
